ChEMBL document CHEMBL1770122, “Synthesis, antibacterial and antimycobacterial activities of some new 4-aryl/heteroaryl-2,6-dimethyl-3,5-bis-N-(aryl)-carbamoyl-1,4-dihydropyridines” (2011)
≈ marks a conversion by molar mass, not a printed value.

Tested on: Mycobacterium tuberculosis
Assay: Antimicrobial activity against multidrug-resistant Mycobacterium tuberculosis C110/09 after 4 weeks
Assay type: functional
Conditions: C110/09, 672 h
Outline: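 L-J proportion method against an MDR clinical isolate resistant to rifampicin, pyrazinamide and isoniazid. Drug in 64, 128 and 256 µg mL-1 dilutions in LJ medium slants, set overnight. Inoculated with 4 mg mL-1 suspension by 3 mm loop, 37 °C, 4 weeks. MIC is the lowest concentration fully inhibiting growth, by CFU versus controls (medium, inoculated, DMSO). Three independent determinations.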

Structure (SMILES) | MIC [µg/mL]
NC(=O)c1cnccn1 [PYRAZINAMIDE] | 128 (≈ 1040 µM)
CCc1ccc(C2C(C(=O)Nc3ccccc3)=C(C)NC(C)=C2C(=O)Nc2ccccc2)cc1 | > 256
CC1=C(C(=O)Nc2ccc(C)cc2)C(c2ccc[nH]2)C(C(=O)Nc2ccc(C)cc2)=C(C)N1 | 128 (≈ 291 µM)
CC1=C(C(=O)Nc2ccc(C)cc2)C(c2ccccn2)C(C(=O)Nc2ccc(C)cc2)=C(C)N1 | > 256
CC1=C(C(=O)Nc2ccccc2C)C(c2ccccn2)C(C(=O)Nc2ccccc2C)=C(C)N1 | 256 (≈ 566 µM)
